# Test results: ChEMBL document CHEMBL3877241 (J Med Chem, 2016)
# The source made the active and inactive calls. The calls are words filed in the database; no cut-off is given here.
# What was measured:
# [1] = molecular target: Histone deacetylase 1 (Homo sapiens, UniProt Q13547); assay: Inhibition of full length human recombinant C-terminal FLAG/His-tagged HDAC1 (1 to 482 residues) expressed in sf21 cells preincubated with enzyme followed by fluorogenic Arg-His-Lys-Lys(Ac)-AMC substrate addition measured after 2 hrs by fluorescence assay
# [2] = molecular target: Histone deacetylase 9 (Homo sapiens) (UniProt Q9UKV0); assay: Inhibition of HDAC9 (unknown origin) at 10 uM preincubated with enzyme followed by acetyl-Lys(trifluoroacetyl)-AMC substrate addition measured after 2 hrs by fluorescence assay relative to control
# Procedure, shortened: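 Fluorogenic HDAC assay in 50 mM Tris-HCl pH 8.0, 137 mM NaCl, 2.7 mM KCl, 1 mM MgCl2. Enzyme pre-incubated with compound delivered in DMSO. Substrate then added: Arg-His-Lys(Ac) at 50 μM for most isoforms, or acetyl-Lys(trifluoroacetyl)-AMC for class IIa. Incubated 2 h at 30 °C, stopped with developer plus trichostatin A, read at Ex/Em 360/460 nm at endpoint. IC50 from 10-dose curves.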
# [3] = molecular target: Mitogen-activated protein kinase 10 (Homo sapiens, UniProt P53779); assay: Inhibition of full length human MAPK10 (V28 to Q422 residues) expressed in mammalian expression system by KINOMEScan assay
# [4] = Antiproliferative activity against human OPM2 cells after 48 hrs by CellTiter-Glo assay; type: functional, cell-based; conditions: OPM-2, 48 h
# Procedure, shortened: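 OPM2 grown in RPMI 1640 with 10% FBS and penicillin/streptomycin at 37 °C, 5% CO2. Treated at 25,000 cells/well in triplicate for 48 h. Viability read by CellTiter-Glo luminescence. IC50 taken from a sigmoidal fit of % viability vs log concentration.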
# [5] = test system: HEL 92.1.7; assay: Inhibition of colony formation in HEL 92.1.7 cells harboring JAK2 V617F mutant after 14 to 16 days; type: functional, cell-based; conditions: Homo sapiens
# Procedure, shortened: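 HEL cells (200 cells/mL) mixed into methylcellulose semi-solid medium with inhibitor at various concentrations. Incubated 14-16 days, then colonies counted. Data given as mean ± SEM.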
# [6] = molecular target: T1, Tyrosine-protein kinase JAK2 (Homo sapiens, UniProt O60674); assay: Inhibition of JAK2 in IL-6-stimulated human KMS-12-BM cells assessed as suppression of STAT3 phosphorylation at TY705 residue at 1.5 uM pretreated for 3 hrs followed by IL-6 stimulation by immunoblot method
# Procedure, shortened: (§1)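 Cells (at least 3x10^6 per condition; KMS-12-BM or MOLM-14) pretreated with compound for 3 h, then stimulated with IL-6 10 ng/mL for 15 min. Cells lysed, equal protein run on SDS-PAGE and transferred to PVDF. Immunoblotted for p-STAT3 (Tyr705), with membranes re-probed for total STAT3. Reference JAK2 inhibitor control at 2 µM (KMS-12-BM) or 0.1 µM (MOLM-14).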
# [7] = molecular target: T1, Tyrosine-protein kinase JAK2; assay: Inhibition of JAK2 in IL-6-stimulated human MOLM14 cells assessed as suppression of STAT3 phosphorylation at TY705 residue at 1.5 uM pretreated for 3 hrs followed by IL-6 stimulation by immunoblot method; type: cell-based; conditions: MOLM-14; procedure, shortened: as §1
# [8] = molecular target: T2, Protein deacetylase HDAC6 (Homo sapiens) (UniProt Q9UBN7); assay: Inhibition of HDAC6 in HEL 92.1.7 cells harboring JAK2 V617F mutant assessed as increase in acetylated tubulin level at 0.1 uM after 1 hr by immunoblot method; type: cell-based
# T2 sequence (whole entry): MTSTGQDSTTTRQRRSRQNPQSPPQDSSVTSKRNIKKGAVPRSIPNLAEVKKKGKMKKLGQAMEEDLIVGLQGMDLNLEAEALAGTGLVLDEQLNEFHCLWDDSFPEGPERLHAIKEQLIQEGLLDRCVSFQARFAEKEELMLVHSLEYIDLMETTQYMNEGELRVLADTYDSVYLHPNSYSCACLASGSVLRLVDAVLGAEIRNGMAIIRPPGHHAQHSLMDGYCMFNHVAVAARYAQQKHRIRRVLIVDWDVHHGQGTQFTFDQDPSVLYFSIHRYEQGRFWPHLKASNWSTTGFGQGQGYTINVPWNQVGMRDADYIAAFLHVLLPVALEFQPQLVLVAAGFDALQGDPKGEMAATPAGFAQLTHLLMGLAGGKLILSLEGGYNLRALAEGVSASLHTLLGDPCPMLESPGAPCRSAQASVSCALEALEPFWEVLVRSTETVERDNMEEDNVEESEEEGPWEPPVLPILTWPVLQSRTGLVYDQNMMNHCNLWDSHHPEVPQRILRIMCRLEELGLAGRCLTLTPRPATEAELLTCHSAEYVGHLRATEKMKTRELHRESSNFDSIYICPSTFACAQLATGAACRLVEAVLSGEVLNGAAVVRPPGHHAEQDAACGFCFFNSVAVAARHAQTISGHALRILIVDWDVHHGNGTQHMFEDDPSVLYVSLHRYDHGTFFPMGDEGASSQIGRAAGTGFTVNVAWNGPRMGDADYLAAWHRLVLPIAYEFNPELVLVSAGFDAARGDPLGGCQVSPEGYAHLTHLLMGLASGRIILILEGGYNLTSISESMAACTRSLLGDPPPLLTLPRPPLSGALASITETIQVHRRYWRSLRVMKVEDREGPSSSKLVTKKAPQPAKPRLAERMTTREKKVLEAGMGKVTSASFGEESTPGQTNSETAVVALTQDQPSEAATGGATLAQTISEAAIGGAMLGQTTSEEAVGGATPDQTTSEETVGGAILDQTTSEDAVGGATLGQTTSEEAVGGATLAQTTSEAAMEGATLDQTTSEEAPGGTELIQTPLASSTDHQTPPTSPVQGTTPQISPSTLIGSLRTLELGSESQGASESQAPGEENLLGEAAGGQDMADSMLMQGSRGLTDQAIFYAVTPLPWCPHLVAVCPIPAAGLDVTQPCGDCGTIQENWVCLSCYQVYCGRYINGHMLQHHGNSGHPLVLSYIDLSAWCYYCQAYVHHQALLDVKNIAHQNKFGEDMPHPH
# Procedure, shortened: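 HEL92.1.7 cells seeded at 5x10^5/mL and treated 1 h at 0, 0.1, 0.5 and 1 μM. Lysed in RIPA with phosphatase/protease inhibitors, run on 10% SDS-PAGE and blotted to PVDF. Probed for acetyl-tubulin, acetyl-H3 (Lys9/Lys14), p-JAK2 (Y1007/1008) and p-STAT5 (Tyr694); membranes re-probed for tubulin, H3, JAK2 and STAT5. Quantified by densitometry.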
# [9] = test system: MOLM-14; assay: Induction of apoptosis in human MOLM14 cells assessed as early apoptotic cells at 0.75 uM after 48 hrs by Annexin-V FITC/propidium iodide staining based flow cytometry (reference value: 3.6 to 3.7%); type: functional
# Procedure, shortened: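 MOLM-14 cells treated 48 h at the stated concentrations; doxorubicin as positive control. Stained with Annexin V-FITC and propidium iodide and analysed by flow cytometry (at least 10,000 events). Gated quadrants: Annexin V−/PI− viable, Annexin V+/PI− early apoptotic, Annexin V+/PI+ late apoptotic.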
# T1 sequence (O60674 whole entry): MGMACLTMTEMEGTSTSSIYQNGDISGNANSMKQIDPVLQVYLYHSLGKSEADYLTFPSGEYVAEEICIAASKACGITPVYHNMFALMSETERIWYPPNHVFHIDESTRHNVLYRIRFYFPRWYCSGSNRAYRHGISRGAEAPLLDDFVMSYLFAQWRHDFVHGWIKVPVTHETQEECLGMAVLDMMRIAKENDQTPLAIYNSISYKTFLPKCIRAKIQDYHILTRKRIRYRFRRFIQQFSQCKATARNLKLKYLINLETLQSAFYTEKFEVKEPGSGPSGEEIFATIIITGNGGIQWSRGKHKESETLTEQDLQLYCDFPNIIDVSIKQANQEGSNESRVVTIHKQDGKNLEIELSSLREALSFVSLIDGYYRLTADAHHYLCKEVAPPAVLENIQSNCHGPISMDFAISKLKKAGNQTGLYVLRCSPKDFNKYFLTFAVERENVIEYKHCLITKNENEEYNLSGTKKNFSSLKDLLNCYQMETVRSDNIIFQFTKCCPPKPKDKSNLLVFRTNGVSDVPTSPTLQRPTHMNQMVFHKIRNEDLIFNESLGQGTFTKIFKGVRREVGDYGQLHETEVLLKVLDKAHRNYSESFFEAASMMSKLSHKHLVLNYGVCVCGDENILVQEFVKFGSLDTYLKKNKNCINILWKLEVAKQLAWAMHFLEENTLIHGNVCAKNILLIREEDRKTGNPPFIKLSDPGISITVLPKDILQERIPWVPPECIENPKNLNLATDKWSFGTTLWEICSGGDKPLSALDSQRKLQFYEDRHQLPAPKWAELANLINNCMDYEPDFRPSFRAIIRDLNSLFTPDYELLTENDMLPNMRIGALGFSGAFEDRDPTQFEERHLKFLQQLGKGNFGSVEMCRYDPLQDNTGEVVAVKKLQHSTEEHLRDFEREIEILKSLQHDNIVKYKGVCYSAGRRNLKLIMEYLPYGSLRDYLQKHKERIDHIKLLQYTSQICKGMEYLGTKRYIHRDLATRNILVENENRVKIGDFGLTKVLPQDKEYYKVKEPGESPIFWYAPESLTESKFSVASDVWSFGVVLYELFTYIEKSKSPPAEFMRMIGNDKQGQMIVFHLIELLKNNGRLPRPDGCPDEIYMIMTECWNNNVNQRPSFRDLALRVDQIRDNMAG
# Histone deacetylase 9 (Homo sapiens), sequence (Q9UKV0 whole entry, canonical isoform): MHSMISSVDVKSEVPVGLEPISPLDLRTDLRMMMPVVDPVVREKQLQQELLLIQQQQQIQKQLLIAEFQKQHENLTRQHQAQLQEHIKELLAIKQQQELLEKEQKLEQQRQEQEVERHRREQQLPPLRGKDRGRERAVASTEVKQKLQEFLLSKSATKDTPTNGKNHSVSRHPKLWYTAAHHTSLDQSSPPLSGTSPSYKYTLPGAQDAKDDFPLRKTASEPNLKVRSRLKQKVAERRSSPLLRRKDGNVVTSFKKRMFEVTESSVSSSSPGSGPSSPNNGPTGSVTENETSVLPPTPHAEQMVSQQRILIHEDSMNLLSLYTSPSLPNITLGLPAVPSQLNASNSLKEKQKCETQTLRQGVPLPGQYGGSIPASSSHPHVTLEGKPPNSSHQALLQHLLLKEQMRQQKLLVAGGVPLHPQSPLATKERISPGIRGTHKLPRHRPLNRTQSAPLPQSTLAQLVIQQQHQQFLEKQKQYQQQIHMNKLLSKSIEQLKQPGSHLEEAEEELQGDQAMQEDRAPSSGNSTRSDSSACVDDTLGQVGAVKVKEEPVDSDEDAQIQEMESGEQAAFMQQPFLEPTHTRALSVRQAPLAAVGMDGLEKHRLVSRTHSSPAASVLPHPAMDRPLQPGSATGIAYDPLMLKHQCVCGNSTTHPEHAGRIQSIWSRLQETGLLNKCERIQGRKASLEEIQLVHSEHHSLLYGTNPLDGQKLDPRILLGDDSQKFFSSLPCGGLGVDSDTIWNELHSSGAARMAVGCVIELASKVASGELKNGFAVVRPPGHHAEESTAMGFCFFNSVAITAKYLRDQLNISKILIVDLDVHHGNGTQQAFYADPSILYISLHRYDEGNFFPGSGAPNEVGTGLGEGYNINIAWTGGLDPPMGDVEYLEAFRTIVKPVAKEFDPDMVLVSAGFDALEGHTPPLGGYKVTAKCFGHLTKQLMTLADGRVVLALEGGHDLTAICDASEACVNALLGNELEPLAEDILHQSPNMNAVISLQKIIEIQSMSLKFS
# Histone deacetylase 1, sequence (Q13547 whole entry, the tested form may be a part): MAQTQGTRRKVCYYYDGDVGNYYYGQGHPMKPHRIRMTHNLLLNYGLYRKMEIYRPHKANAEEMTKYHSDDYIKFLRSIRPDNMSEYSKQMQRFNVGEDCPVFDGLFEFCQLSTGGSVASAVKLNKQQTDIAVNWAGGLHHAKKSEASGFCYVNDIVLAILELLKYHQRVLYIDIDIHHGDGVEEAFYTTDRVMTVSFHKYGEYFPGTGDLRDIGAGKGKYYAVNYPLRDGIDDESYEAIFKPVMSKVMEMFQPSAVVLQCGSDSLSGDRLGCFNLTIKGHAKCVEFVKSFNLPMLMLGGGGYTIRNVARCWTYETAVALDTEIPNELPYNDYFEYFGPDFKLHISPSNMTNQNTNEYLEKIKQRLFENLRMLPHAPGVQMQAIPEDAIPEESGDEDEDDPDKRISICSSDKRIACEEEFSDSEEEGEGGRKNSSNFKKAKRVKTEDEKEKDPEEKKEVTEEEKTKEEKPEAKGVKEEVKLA
# Mitogen-activated protein kinase 10, sequence (P53779 whole entry, the tested form may be a part): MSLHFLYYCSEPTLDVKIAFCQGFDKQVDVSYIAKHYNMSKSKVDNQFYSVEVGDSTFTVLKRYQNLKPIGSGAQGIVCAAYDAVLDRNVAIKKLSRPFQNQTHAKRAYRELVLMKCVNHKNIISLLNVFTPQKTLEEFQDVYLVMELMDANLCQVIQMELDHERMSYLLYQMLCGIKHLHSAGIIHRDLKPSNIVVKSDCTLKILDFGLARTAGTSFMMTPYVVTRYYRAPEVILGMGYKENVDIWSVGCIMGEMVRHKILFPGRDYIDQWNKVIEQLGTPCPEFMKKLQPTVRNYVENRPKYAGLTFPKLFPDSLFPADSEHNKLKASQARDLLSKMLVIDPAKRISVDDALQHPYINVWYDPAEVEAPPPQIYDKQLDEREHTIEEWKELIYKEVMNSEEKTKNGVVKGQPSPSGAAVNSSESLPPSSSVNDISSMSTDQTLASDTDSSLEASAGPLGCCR
compound,measurement,setting,value
O=C(CCCCCCOc1ccc2cc1COC/C=C/COCc1cccc(c1)-c1ccnc(n1)N2)NO,IC50,[1],222 nM
same,inhibition,[2],14%
same,IC50,[3],1000 to 10000 nM
same,IC50,[4],2050 nM
same,inhibition,[5],Dose-dependent effect
same,inhibition,[6],Active
same,inhibition,[7],Active
same,inhibition,[8],Active
same,Activity,[9],13.3%
